Here are results for three compounds from publication PMC6635418 (Current Drug Delivery, 2019).

A short description of series [1]: Solubility study in distilled water. It counts as physicochemical. In a few lines:
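Each formulation, equivalent to 1 mg test compound, stirred in 1 mL distilled water at 600 rpm for 24 h at room temperature. Centrifuged at 13,000 rpm for 10 min and filtered through 0.45 µm. Filtrate diluted in ethanol and quantified by C18 HPLC-UV at 267 nm against a 0.5-20 µg/mL calibration. n=3, mean±SD.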

The test system of series [2] is breast cancer resistance protein (BCRP). The settings on record: read-out: IC50 against mitoxantrone efflux; BCRP inhibition; cited from earlier work.
Series [3] is described as follows: Pharmacokinetics of oral topotecan with or without chrysin formulations in rats. The class given is in vivo. Put shortly: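 Male Sprague-Dawley rats (250-290 g), fasted 12 h, n=3 per group. Oral BCRP substrate (10 mg/kg in saline) given alone or with test compound, free or as solid dispersion (100 mg/kg equivalent in 0.5% methylcellulose/5% PEG). Femoral arterial plasma analysed by HPLC-fluorescence (ex 350/em 527 nm), 10-1000 ng/mL. Noncompartmental: trapezoidal AUC, observed Cmax/Tmax. ANOVA with Dunnett's test.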

For series [4] the following is noted: cited from earlier work.
Where [5] appears, read: male, Sprague-Dawley, rat, plasma, po, 10 mg/kg.

≈ marks a conversion by molar mass, not a printed value.

The term solubility denotes the concentration that dissolves in the medium under given conditions. Read a high solubility as much dissolved substance. For orientation: IC50 means the midpoint of a concentration-inhibition curve. Take `O=c1cc(-c2ccccc2)oc2cc(O)cc(O)c12` [chrysin (untreated drug), 5,7-dihydroxyflavone]: the solubility at 24 h in series [1] was found to be 3.04 ± 0.19 µg/mL (≈ 11.9 µM). In addition, in series [2], the half-maximal inhibitory concentration (IC50) is 0.39 ± 0.13 µM. The “effect on oral exposure of topotecan” value in series [3] (rats, oral, versus topotecan only) is “no effect”.
Take `CCCCCCCCCCCCOCCOCCOCCOCCO` [Brij®L4, polyoxyethylene (4) lauryl ether]: in series [4], the “critical micelle concentration (CMC)” value is given as 0.00097 %, w/v.
The term AUC denotes concentration integrated over time. A lower AUC goes with low exposure. As a reminder, the Cmax is the maximum level reached in the sampled fluid or tissue. As a reminder, the Tmax is the time at which the peak concentration occurs. As for `CC[C@@]1(O)C(=O)OCc2c1cc1n(c2=O)Cc2cc3c(CN(C)C)c(O)ccc3nc2-1` [Control (Topotecan Only), topotecan], in series [3] (setting [5]), the exposure (AUC) amounted to 578 ± 37.2 ng·h/mL, the maximum concentration (Cmax) was 109 ± 44.5 ng/mL and the time to peak (Tmax) was 1.3 ± 0.66 h.
